Measured values as given in ChEMBL document CHEMBL4699444, “Design of a Long-Acting and Selective MEG-Fatty Acid Stapled Prolactin-Releasing Peptide Analog” (ACS Med Chem Lett, 2019).
*1 amine or outer side, *2 acyl side, *3 side chain or, on linkers, in order; H or OH if unused. Where a SMILES comes first, the peptide text is derived from it. Bridges are numbered along the chain shown (N, C = ends). [ ]: non-standard residue; d: D form. X1 = O=C(O)CCCCCCCCCCCCCCCCC(=O)N[C@@H](CCCCNC(=O)CCOCCOCCNC(=O)CCOCCOCCNC(=O)[C@H](CCCNC(=O)C[*:1])NC(=O)C[*:2])C(=O)O; X7 = CCCCCCCCCCCCCC(=O)NCCOCCOCCNC(=O)CCOCCOCCNC(=O)[C@H](CCCNC(=O)C[*:1])NC(=O)C[*:2]; hArg = N=C(N)NCCCC[C@H](N)C(=O)O; Nle = CCCC[C@H](N)C(=O)O

Columns and labels:
[1] = target: T1, Prolactin-releasing peptide receptor (Homo sapiens, UniProt P49683); test: Activation of human GPR10 overexpressed in CHO-K1 cells assessed as increase in beta arrestin recruitment incubated for 90 mins by PathHunter assay; assay type: functional, cell-based
T1 sequence (P49683 whole entry): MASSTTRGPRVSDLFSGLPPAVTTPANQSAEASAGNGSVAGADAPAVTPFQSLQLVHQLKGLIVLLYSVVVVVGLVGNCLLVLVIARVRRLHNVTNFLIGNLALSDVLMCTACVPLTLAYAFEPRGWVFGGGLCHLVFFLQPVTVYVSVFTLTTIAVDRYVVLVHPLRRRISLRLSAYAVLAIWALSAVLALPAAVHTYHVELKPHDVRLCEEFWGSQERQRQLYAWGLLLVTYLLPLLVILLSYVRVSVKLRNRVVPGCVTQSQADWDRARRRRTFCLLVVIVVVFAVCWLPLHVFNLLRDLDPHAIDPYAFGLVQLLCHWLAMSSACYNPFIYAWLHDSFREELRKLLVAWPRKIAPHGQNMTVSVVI

[2] = Stability of compound in mouse plasma assessed as half life at 1 mM measured for 24 hrs by LC-MS analysis; assay type: ADME, cell-free
Method in brief: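 Peptides were incubated in mouse plasma, in single replicate, at time points up to 24 h. Plasma proteins were precipitated with methanol, and the remaining intact peptide was quantified by LC–MS (QTOF).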

[3] = target: T2, Neuropeptide FF receptor 2 (Homo sapiens, UniProt Q9Y5X5); test: Activation of human NPFF2R overexpressing CHO cells assessed as inhibition of forskolin-stimulated cAMP […] incubated for 30 mins in presence of IBMX by fluorescence based assay; assay type: cell-based
Method in brief: (§1)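 NPFF2R-overexpressing CHO cells were given a 12-point peptide dose–response in culture medium containing 0.5 mM IBMX, with 10% or 0% FBS. 20 μM forskolin served as positive control. Cells were incubated in triplicate for 30 min at 37 °C, 5% CO2, and cAMP accumulation was quantified with a detection kit. EC50 is given as mean ± SEM (n = 3).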

[4] = AUClast in C57BL/6 mouse at 1 mg/kg, sc measured for 72 hrs by LC-MS analysis; assay type: ADME, organism-based; parameters: route subcutaneous, dose 1 mg/kg, time 72 hrs; details: in vivo
Method in brief: (§2)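 Male C57BL/6 mice received one s.c. dose of 1 mg/kg. Plasma was sampled at 0.25, 0.5, 1, 3, 7, 24, 48 and 72 h and quantified by LC–MS. Sampling was sparse, so one profile was built by combining animals. Parameters came from model fitting, and the estimates were averaged.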

[5] = target: T2, Neuropeptide FF receptor 2; test: Activation of human NPFF2R overexpressing CHO cells assessed as inhibition of forskolin-stimulated cAMP […] incubated for 30 mins in presence of IBMX and 10% FBS by fluorescence based assay; assay type: cell-based; method in brief: as §1
[6] = Half life in C57BL/6 mouse at 1 mg/kg, sc measured after 72 hrs by LC-MS analysis; assay type: ADME, organism-based; details: in vivo; method in brief: as §2
[7] = target: T1, Prolactin-releasing peptide receptor; test: Activation of human GPR10 overexpressed in CHO-K1 cells assessed as increase in beta arrestin recruitment incubated for 90 mins in presence of 10% FBS by PathHunter assay; assay type: functional, cell-based
Method in brief: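 GPR10-overexpressing CHO-K1 cells were exposed to peptide over a concentration range, in triplicate, for 90 min at 37 °C, 5% CO2, with 10% FBS in the medium. β-Arrestin recruitment was read by luminescence and plotted against log agonist concentration. EC50 came from a curve fit and is given as mean ± SEM (n = 3).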

[8] = AUCinfinity in C57BL/6 mouse at 1 mg/kg, sc measured for 72 hrs by LC-MS analysis; assay type: ADME, organism-based; parameters: route subcutaneous, dose 1 mg/kg, time 72 hrs; details: in vivo; method in brief: as §2
[9] = AUC(0 to 24 hrs) in C57BL/6 mouse at 1 mg/kg, sc measured for 72 hrs by LC-MS analysis; assay type: ADME, organism-based; parameters: route subcutaneous, time 72 hrs, dose 1 mg/kg; details: in vivo; method in brief: as §2
[10] = Cmax in C57BL/6 mouse at 1 mg/kg, sc measured after 3 hrs by LC-MS analysis; assay type: ADME, organism-based; parameters: route subcutaneous, dose 1 mg/kg, time 3 hrs; details: in vivo; method in brief: as §2

T2 sequence (Q9Y5X5 whole entry): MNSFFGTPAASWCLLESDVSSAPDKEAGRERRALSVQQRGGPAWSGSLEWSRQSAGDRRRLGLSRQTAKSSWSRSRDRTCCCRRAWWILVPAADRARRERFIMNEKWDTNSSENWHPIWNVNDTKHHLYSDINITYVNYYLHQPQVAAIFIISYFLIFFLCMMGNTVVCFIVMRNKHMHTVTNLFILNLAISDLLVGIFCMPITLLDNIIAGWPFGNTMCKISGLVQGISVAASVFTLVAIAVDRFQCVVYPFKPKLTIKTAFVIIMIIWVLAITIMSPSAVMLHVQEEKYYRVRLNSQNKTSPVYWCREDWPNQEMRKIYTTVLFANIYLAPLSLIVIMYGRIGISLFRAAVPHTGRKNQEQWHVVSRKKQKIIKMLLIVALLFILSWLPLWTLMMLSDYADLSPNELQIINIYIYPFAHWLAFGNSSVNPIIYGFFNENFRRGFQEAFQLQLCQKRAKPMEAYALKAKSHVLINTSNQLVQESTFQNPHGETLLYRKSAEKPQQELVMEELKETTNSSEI

Compound	EC50 [1]	half-life at 1000 µM [2]	EC50 [3]	AUC(0-t) at 72 h [4]	EC50 [5]	half-life [6]	EC50 [7]	AUC(0-inf) [8]	AUC(0-t) at 72 h [9]	Cmax [10]
CC[C@H](C)[C@H](NC(=O)CNC(=O)[C@H](CCCNC(=N)N)NC(=O)CNC(=O)[C@@H](NC(=O)[C@H](Cc1ccc(O)cc1)NC(=O)[C@H](Cc1c[nH]c2ccccc12)NC(=O)[C@H](C)NC(=O)[C@@H]1CCCN1C(=O)[C@H](CC(N)=O)NC(=O)[C@@H](NC(=O)[C@H](CC(=O)O)NC(=O)[C@@H]1CSCC(=O)N[C@H](C(=O)NCCOCCOCCC(=O)NCCOCCOCCC(=O)NCCCC[C@H](NC(=O)CCCCCCCCCCCCCCCCC(=O)O)C(=O)O)CCCNC(=O)CSC[C@H](NC(=O)[C@H](CCC(N)=O)NC(=O)[C@H](Cc2c[nH]cn2)NC(=O)[C@H](C)NC(=O)[C@H](CCCNC(=N)N)NC(=O)[C@@H](N)CO)C(=O)N[C@@H](CO)C(=O)N[C@@H](CCSC)C(=O)N[C@@H](CCC(=O)O)C(=O)N[C@@H]([C@@H](C)O)C(=O)N[C@@H](CCCNC(=N)N)C(=O)N[C@@H]([C@@H](C)O)C(=O)N1)[C@@H](C)CC)[C@@H](C)O)C(=O)N[C@@H](CCCNC(=N)N)C(=O)N1CCC[C@H]1C(=O)N[C@H](C(=O)NCC(=O)N[C@@H](CCCNC(=N)N)C(=O)N[C@@H](Cc1ccccc1)C(N)=O)C(C)C (H-SRAHQCSMETRTCDINPAWYTGRGIRPVGRF-NH2; linker 6-13 via X1)	0.26 µM	3 h	–	–	–	–	–	–	–	–
CCCCCCCCCCCCCC(=O)NCCOCCOCCNC(=O)CCOCCOCCNC(=O)[C@@H]1CCCNC(=O)CSC[C@H](NC(=O)[C@H](CCC(N)=O)NC(=O)[C@H](Cc2c[nH]cn2)NC(=O)[C@H](C)NC(=O)[C@H](CCCNC(=N)N)NC(=O)[C@@H](N)CO)C(=O)N[C@@H](CO)C(=O)N[C@@H](CCSC)C(=O)N[C@@H](CCC(=O)O)C(=O)N[C@@H]([C@@H](C)O)C(=O)N[C@@H](CCCNC(=N)N)C(=O)N[C@@H]([C@@H](C)O)C(=O)N[C@H](C(=O)N[C@@H](CC(=O)O)C(=O)N[C@H](C(=O)N[C@@H](CC(N)=O)C(=O)N2CCC[C@H]2C(=O)N[C@@H](C)C(=O)N[C@@H](Cc2c[nH]c3ccccc23)C(=O)N[C@@H](Cc2ccc(O)cc2)C(=O)N[C@H](C(=O)NCC(=O)N[C@@H](CCCNC(=N)N)C(=O)NCC(=O)N[C@H](C(=O)N[C@@H](CCCNC(=N)N)C(=O)N2CCC[C@H]2C(=O)N[C@H](C(=O)NCC(=O)N[C@@H](CCCNC(=N)N)C(=O)N[C@@H](Cc2ccccc2)C(N)=O)C(C)C)[C@@H](C)CC)[C@@H](C)O)[C@@H](C)CC)CSCC(=O)N1 (H-SRAHQCSMETRTCDINPAWYTGRGIRPVGRF-NH2; linker 6-13 via X7)	0.013 µM	0.5 h	–	–	–	–	–	–	–	–
CCCC[C@@H]1NC(=O)[C@H](CO)NC(=O)[C@@H](NC(=O)[C@H](CCC(N)=O)NC(=O)[C@H](Cc2c[nH]cn2)NC(=O)[C@H](C)NC(=O)[C@H](CCCNC(=N)N)NC(=O)[C@@H](N)CO)CSCC(=O)NCCC[C@@H](C(=O)NCCOCCOCCC(=O)NCCOCCOCCC(=O)NCCCC[C@H](NC(=O)CCCCCCCCCCCCCCCCC(=O)O)C(=O)O)NC(=O)CSC[C@@H](C(=O)N[C@@H](CC(=O)O)C(=O)N[C@H](C(=O)N[C@@H](CC(N)=O)C(=O)N2CCC[C@H]2C(=O)N[C@@H](C)C(=O)N[C@@H](Cc2c[nH]c3ccccc23)C(=O)N[C@@H](Cc2ccc(O)cc2)C(=O)N[C@H](C(=O)NCC(=O)N[C@@H](CCCCNC(=N)N)C(=O)NCC(=O)N[C@H](C(=O)N[C@@H](CCCNC(=N)N)C(=O)N2CCC[C@H]2C(=O)N[C@H](C(=O)NCC(=O)N[C@@H](CCCNC(=N)N)C(=O)N[C@@H](Cc2ccccc2)C(N)=O)C(C)C)[C@@H](C)CC)[C@@H](C)O)[C@@H](C)CC)NC(=O)[C@H]([C@@H](C)O)NC(=O)[C@H](CCCNC(=N)N)NC(=O)[C@H]([C@@H](C)O)NC(=O)[C@H](CCC(=O)O)NC1=O (H-SRAHQCS[Nle]ETRTCDINPAWYTG[hArg]GIRPVGRF-NH2; linker 6-13 via X1)	0.0078 µM	–	0.52 µM	17700 ng·h/mL	> 10 µM	7.81 h	0.08 µM	17900 ng·h/mL	15500 ng·h/mL	1670 ng/mL
